From ChEMBL document CHEMBL2321674, “Design, synthesis and biological evaluation of sulfur-containing 1,1-bisphosphonic acids as antiparasitic agents” (Eur J Med Chem, 2013) come the findings set out here.

Structures are written as SMILES. Bounds are passed on as bounds.

For orientation: IC50 means the concentration needed to halve the response being measured.

One data set concerns Trypanosoma cruzi. The experiment in a line: Antiparasitic activity against Trypanosoma cruzi amastigotes infected in gamma-irradiated vero cells assessed as growth inhibition measured after 3 days by fluorescence assay. As to conditions: light or radiation study, 72 h, read-out: ED50 (the source's name). In kind it is functional.
The next data set deals with Vero. Description: Cytotoxicity against african green monkey Vero cells assessed as cell viability at 25 uM. Format: cell-based. As to conditions: chlorocebus sabaeus.
For another data set, the system named is Toxoplasma gondii. Description: Antiparasitic activity against Toxoplasma gondii tachyzoite expressing red fluorescence protein assessed as growth inhibition by fluorescence plate reader. The following applies: read-out: ED50 (the source's name). Format: functional. The procedure, abridged:
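T. gondii tachyzoites expressing red fluorescent protein, filtered (3 μm) and needle-passed, inoculated at 10^4/well onto confluent hTerT monolayers in DMEM-HG with 1% FBS, 2 mM glutamine, 1 mM pyruvate, serial drug dilutions; 37 °C, 5% CO2, fluorescence read daily from bottom (ex 510/em 540 nm).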

Data set [1] has as its target T1, Farnesyl diphosphate synthase (Trypanosoma cruzi, UniProt Q8WS26).
T1 sequence (Q8WS26 whole entry): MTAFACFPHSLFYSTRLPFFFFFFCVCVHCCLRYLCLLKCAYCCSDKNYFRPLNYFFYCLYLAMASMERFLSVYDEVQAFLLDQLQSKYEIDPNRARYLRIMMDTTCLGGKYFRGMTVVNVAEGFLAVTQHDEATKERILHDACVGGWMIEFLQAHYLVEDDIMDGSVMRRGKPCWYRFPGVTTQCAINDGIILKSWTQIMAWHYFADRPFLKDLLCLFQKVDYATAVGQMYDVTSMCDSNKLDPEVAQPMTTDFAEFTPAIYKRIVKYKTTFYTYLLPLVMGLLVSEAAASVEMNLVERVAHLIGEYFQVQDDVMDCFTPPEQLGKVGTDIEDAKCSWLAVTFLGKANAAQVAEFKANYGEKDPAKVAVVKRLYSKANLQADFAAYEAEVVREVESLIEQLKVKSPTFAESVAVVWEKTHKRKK
The experiment in a line: Inhibition of Trypanosoma cruzi farnesyl diphosphate synthase assessed as incorporation of [4-14C]IPP measured at 37 degC.

Data set [2] concerns the target T2, Farnesyl diphosphate synthase (Toxoplasma gondii, UniProt Q197X6).
T2 sequence (Q197X6 whole entry): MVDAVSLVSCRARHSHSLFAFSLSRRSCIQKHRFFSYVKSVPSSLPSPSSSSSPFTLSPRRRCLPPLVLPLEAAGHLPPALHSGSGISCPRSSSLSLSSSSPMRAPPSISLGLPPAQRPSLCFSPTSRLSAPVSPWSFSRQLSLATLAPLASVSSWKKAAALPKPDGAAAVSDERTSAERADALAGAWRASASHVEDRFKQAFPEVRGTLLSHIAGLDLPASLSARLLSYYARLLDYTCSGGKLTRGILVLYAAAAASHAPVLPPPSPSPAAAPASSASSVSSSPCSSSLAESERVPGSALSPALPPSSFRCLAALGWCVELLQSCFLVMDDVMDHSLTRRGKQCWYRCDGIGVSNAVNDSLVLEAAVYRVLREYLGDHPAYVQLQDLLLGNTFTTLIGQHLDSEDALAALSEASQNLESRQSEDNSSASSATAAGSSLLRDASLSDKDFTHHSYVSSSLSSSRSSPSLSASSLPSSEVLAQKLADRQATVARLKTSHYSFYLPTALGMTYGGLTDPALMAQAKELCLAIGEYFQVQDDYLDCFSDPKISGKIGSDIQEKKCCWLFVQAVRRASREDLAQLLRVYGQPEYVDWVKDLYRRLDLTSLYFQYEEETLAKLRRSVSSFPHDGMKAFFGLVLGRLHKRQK
The experiment in a line: Inhibition of Toxoplasma gondii farnesyl diphosphate synthase assessed as incorporation of [4-14C]IPP measured at 37 degC.

Data set [3] in a line: Cytotoxicity against hTerT cells assessed as growth inhibition measured at > 200 uM after 3 to 4 days by Alamar Blue assay. The following applies: human. Format: cell-based. The procedure, abridged: (§1)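 Non-irradiated confluent hTERT cells in phenol-red-free high-glucose DMEM with 10% Cosmic Calf Serum, washed, serial drug dilutions in quadruplicate, 35 °C, 7% CO2 for 3–4 days. AlamarBlue at 10% of culture volume, 6 h at 35 °C, absorbance at 570 and 600 nm. Percent growth inhibition = 100 minus percent reduction difference versus untreated control; DMSO as toxicity control.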
For orientation: Alamar Blue is a resazurin reagent that responds to reducing activity.

Data set [4] in a line: Cytotoxicity against hTerT cells assessed as growth inhibition measured at > 1000 uM after 3 to 4 days by Alamar Blue assay. Format: cell-based. The following applies: human. Summed up: as §1
Data set [5] in a line: Cytotoxicity against hTerT cells assessed as growth inhibition measured at >= 500 uM after 3 to 4 days by Alamar Blue assay. In kind it is cell-based. As to conditions: human. Summed up: as §1

Turning to `CCCSCC(P(=O)(O)O)P(=O)(O)O`, the values for the EC50 in the data set with Trypanosoma cruzi and in the data set with Toxoplasma gondii were more than 20 µM and more than 10 µM, respectively. In the data set with Vero, the Activity entry was “Non-toxic”. The IC50 is 0.925 µM in data set [1] and 0.066 µM in data set [2].
With `CCCCCCCCCC[S+]([O-])CC(P(=O)(O)O)P(=O)(O)O` (stereo not drawn), the EC50 with Trypanosoma cruzi was more than 20 µM; with Toxoplasma gondii it was 7.6 µM. Besides, the Activity result with Vero is on record as “Non-toxic”. The IC50 in data set [1] and in data set [2] was more than 10 µM in each case.
Turning to `CCCCCS(=O)(=O)CC(P(=O)(O)O)P(=O)(O)O`, the EC50 in the data set on Trypanosoma cruzi was more than 20 µM; in the data set with Toxoplasma gondii, more than 10 µM. Also, the Activity entry with Vero is recorded as “Non-toxic”. Further, the IC50 in data set [1] and in data set [2] was more than 10 µM throughout.
Turning to `CCCCCCCC[S+](C)CC(P(=O)(O)O)P(=O)(O)O.F[B-](F)(F)F` (stereo not drawn), the EC50 with Trypanosoma cruzi is more than 20 µM; in the data set on Toxoplasma gondii it was 7 µM. Also, the Activity entry with Vero is recorded as “Non-toxic”. The IC50 was 0.04 µM in data set [1] and 0.013 µM in data set [2].
In the same order, the values of `CCCCCC(C)NCC(P(=O)(O)O)P(=O)(O)O` (stereo not drawn) are more than 20 µM, 11.4 µM, “Non-toxic”, more than 10 µM and less than 1 µM.
As for `CCCCCCCNCC(O)(P(=O)(O)O)P(=O)(O)O`, the EC50 was more than 20 µM in the data set on Trypanosoma cruzi and more than 10 µM in the data set with Toxoplasma gondii. Also, the Activity result with Vero is “Non-toxic”. The IC50 in data set [1] is more than 10 µM; in data set [2], more than 1 µM.
For `CCSCC(P(=O)(O)O)P(=O)(O)O`, the EC50 is more than 20 µM in the data set with Trypanosoma cruzi and more than 10 µM with Toxoplasma gondii. Also, the Activity result with Vero was “Non-toxic”. For the same molecule, the half-maximal inhibitory concentration (IC50) is 0.627 µM in data set [1] and 1.83 µM in data set [2].
The matching figures for `CCCCSCC(P(=O)(O)O)P(=O)(O)O`: more than 20 µM, more than 10 µM, “Non-toxic”, 0.789 µM and 0.048 µM.
For `CCCCCSCC(P(=O)(O)O)P(=O)(O)O`, the EC50 in the data set on Trypanosoma cruzi is more than 20 µM; with Toxoplasma gondii, more than 10 µM. In addition, the Activity entry in the data set with Vero is on record as “Non-toxic”. The values for the IC50 in data set [1] and in data set [2] were more than 10 µM and 0.11 µM, respectively.
In the case of `CCCCCCSCC(P(=O)(O)O)P(=O)(O)O`, the EC50 in the data set with Trypanosoma cruzi was more than 20 µM; with Toxoplasma gondii, 6.5 µM. Besides, in the data set on Vero, the Activity entry is recorded as “Non-toxic”. Further, the IC50 is more than 10 µM in data set [1] and 0.307 µM in data set [2].
On to `CCCCCCCSCC(P(=O)(O)O)P(=O)(O)O`, for which the EC50 in the data set with Trypanosoma cruzi was more than 20 µM; with Toxoplasma gondii it was 0.97 µM. Moreover, the Activity entry (with Vero; in data set [3]) was “Non-toxic” throughout. In addition, the values for the IC50 in data set [1] and in data set [2] were more than 10 µM and 0.069 µM, respectively.
Regarding `CCCCCCCCSCC(P(=O)(O)O)P(=O)(O)O`, the EC50 with Trypanosoma cruzi was 15.8 µM; in the data set on Toxoplasma gondii, 2.6 µM. Further, the Activity result (in the data set on Vero; in data set [4]) was “Non-toxic” each time. Further, the values for the concentration for half-maximal inhibition (IC50) in data set [1] and in data set [2] were 6.39 µM and 0.024 µM, respectively.
`CCCCCCCCCSCC(P(=O)(O)O)P(=O)(O)O`: the results for the EC50 in the data set on Trypanosoma cruzi and in the data set on Toxoplasma gondii were 12.8 µM and 1.2 µM, respectively. Besides, the Activity entry (in the data set with Vero; in data set [5]) was “Non-toxic” each time. For the same molecule, the figures for the concentration for half-maximal inhibition (IC50) in data set [1] and in data set [2] were 1.7 µM and 0.025 µM, respectively.
For the molecule `CCCCCCCCCCSCC(P(=O)(O)O)P(=O)(O)O`, the EC50 in the data set on Trypanosoma cruzi was more than 20 µM; with Toxoplasma gondii, 1.8 µM. The Activity result (in the data set with Vero; in data set [3]) was “Non-toxic” throughout. Also, the values for the IC50 in data set [1] and in data set [2] were 0.097 µM and 0.021 µM, respectively.
On to `CCCC[S+]([O-])CC(P(=O)(O)O)P(=O)(O)O` (stereo not drawn), for which the EC50 with Trypanosoma cruzi was more than 20 µM; in the data set with Toxoplasma gondii, more than 10 µM. For the same molecule, the Activity entry in the data set with Vero is recorded as “Non-toxic”. For the same molecule, the IC50 in data set [1] and in data set [2] was more than 10 µM each time.
`CCCCC[S+]([O-])CC(P(=O)(O)O)P(=O)(O)O` (stereo not drawn): the results for the EC50 with Trypanosoma cruzi and with Toxoplasma gondii were more than 20 µM and more than 10 µM, respectively. In addition, in the data set with Vero, the Activity entry is given as “Non-toxic”. Besides, the IC50 in data set [1] and in data set [2] was more than 10 µM throughout.
Turning to `CCCCCC[S+]([O-])CC(P(=O)(O)O)P(=O)(O)O` (stereo not drawn), the EC50 with Trypanosoma cruzi was more than 20 µM; in the data set on Toxoplasma gondii, more than 10 µM. For the same molecule, the Activity result with Vero is “Non-toxic”. The IC50 in data set [1] and in data set [2] was more than 10 µM each time.
For the molecule `CCCCCCC[S+]([O-])CC(P(=O)(O)O)P(=O)(O)O` (stereo not drawn), the EC50 is more than 20 µM in the data set on Trypanosoma cruzi and 5 µM in the data set on Toxoplasma gondii. Further, the Activity result in the data set with Vero is given as “Non-toxic”. Moreover, the IC50 is more than 10 µM in data set [1] and 0.009 µM in data set [2].
The matching figures for `CCCCCCCC[S+]([O-])CC(P(=O)(O)O)P(=O)(O)O` (stereo not drawn): more than 20 µM, 3 µM, “Non-toxic”, more than 10 µM and 0.016 µM.
On to `CCCCCCCCC[S+]([O-])CC(P(=O)(O)O)P(=O)(O)O` (stereo not drawn), for which the EC50 with Trypanosoma cruzi is 19.4 µM; in the data set on Toxoplasma gondii, 1.4 µM. The Activity entry (with Vero; in data set [4]) was “Non-toxic” in each case. Moreover, the IC50 in data set [1] is more than 10 µM; in data set [2], 0.056 µM.
For `O=C(Cn1ccnc1[N+](=O)[O-])NCc1ccccc1` [BENZNIDAZOLE], the EC50 in the data set with Trypanosoma cruzi was determined as 1.7 µM.
Regarding `O=P(O)(O)C(O)(Cc1cccnc1)P(=O)(O)O` [RISEDRONIC ACID], the EC50 in the data set with Trypanosoma cruzi stood at 55 µM; in the data set with Toxoplasma gondii, 2.4 µM.
